In ChEMBL document CHEMBL1154320, “Cytotoxic neo-clerodane diterpenoid alkaloids from Scutellaria barbata” (J Nat Prod, 2009):

Key:
Type in all cases: functional, cell-based
[1] = Cytotoxicity against human HONE1 cells after 72 hrs by methylene blue dye assay; settings: HONE1, 72 h
Method in brief: (§1)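 Log-phase cells seeded at 5000 cells/mL/well in 24-well plates, exposed to a range of compound concentrations for 72 h. Growth read by methylene blue dye staining. IC50 (50% growth inhibition versus untreated control) read graphically; mean ± standard deviation of three independent replicates. IC50 above 10 µM taken as non-cytotoxic. Etoposide and cisplatin served as positive controls.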

KB = assay: Cytotoxicity against human KB cells after 72 hrs by methylene blue dye assay; method in brief: as §1
HT-29 = assay: Cytotoxicity against human HT-29 cells after 72 hrs by methylene blue dye assay; settings: HT-29, 72 h; method in brief: as §1

Structure (SMILES): COc1cc([C@@H]2c3cc4c(cc3[C@@H](O[C@@H]3O[C@@H]5CO[C@@H](C)O[C@H]5[C@H](O)[C@H]3O)[C@H]3COC(=O)[C@H]23)OCO4)cc(OC)c1O [ETOPOSIDE]
- IC50 [1]: 1.2 µM
- IC50 (KB): 1.3 µM
- IC50 (HT-29): 2.3 µM

Structure (SMILES): CC1=CCC[C@H]2[C@@]1(C)[C@@H](OC(=O)c1ccccc1)[C@H](O)[C@]1(C)O[C@@]3(COC(=O)C3)C[C@H](OC(=O)c3cccnc3)[C@]21C [SCUTEHENANINE B]
- IC50 [1]: 3.5 µM
- IC50 (KB): 4.7 µM
- IC50 (HT-29): 5 µM

Structure (SMILES): CC1=CCC[C@H]2[C@@]1(C)[C@@H](OC(=O)C(=O)C(C)C)[C@H](OC(=O)c1cccnc1)[C@](C)(O)[C@]2(C)/C=C/C1=CC(=O)OC1
- IC50 [1]: 4 µM
- IC50 (KB): 4.2 µM
- IC50 (HT-29): 5.5 µM

Structure (SMILES): CC(=O)O[C@H]1[C@H](OC(=O)c2cccnc2)[C@](C)(O)[C@](C)(/C=C/C2=CC(=O)OC2)[C@H]2CCC=C(C)[C@]12C [6-O-ACETYLSCUTEHENANINE A]
- IC50 [1]: 3.7 µM
- IC50 (KB): 3.2 µM
- IC50 (HT-29): 5.2 µM

Structure (SMILES): C=C1CCC[C@H]2[C@@]1(C)[C@@H](OC(=O)c1ccccc1)[C@H](O)[C@]1(C)O[C@@]3(COC(=O)C3)C[C@H](OC(=O)c3cccnc3)[C@]21C [SCUTEHENANINE C]
- IC50 [1]: 3.4 µM
- IC50 (KB): 2.9 µM
- IC50 (HT-29): 5.3 µM

Structure (SMILES): CC1=CCC[C@H]2[C@@]1(C)[C@@H](O)[C@H](OC(=O)c1cccnc1)[C@](C)(O)[C@]2(C)/C=C/C1=CC(=O)OC1 [SCUTEHENANINE A]
- IC50 [1]: 3.1 µM
- IC50 (KB): 4.5 µM
- IC50 (HT-29): 5.8 µM

Structure (SMILES): CC1=CCC[C@H]2[C@@]1(C)[C@@H](OC(=O)c1cccnc1)[C@H](OC(=O)c1ccccc1)[C@](C)(O)[C@]2(C)[C@H]1CC2=C(O1)C(=O)OC2 [SCUTEHENANINE D]
- IC50 [1]: 4.1 µM
- IC50 (KB): 2.8 µM
- IC50 (HT-29): 6.4 µM
